Data: ChEMBL document CHEMBL4715745, “Synthesis and biological evaluation of novel FK228 analogues as potential isoform selective HDAC inhibitors” (Eur J Med Chem, 2016)

test system: SF-539; assay: Growth inhibition of human SF-539 cells measured after 48 hrs by sulforhodamine B assay; assay type: functional; conditions: not given
Method in brief: (§1)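 Panel of 39 human cancer cell lines tested at the Japanese Foundation for Cancer Research. Five concentrations per compound, spanning 10⁻¹¹–10⁻⁷ M, 10⁻¹⁰–10⁻⁶ M or 10⁻⁸–10⁻⁴ M, were used to build dose-response curves. GI₅₀ is the concentration giving 50% growth inhibition relative to control.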

| Structure (SMILES) | GI50 [nM] |
| --- | --- |
| CC(C)[C@H]1NC(=O)C[C@H]2/C=C/CCSSC[C@@H](NC1=O)C(=O)N[C@H](C)C(=O)NCC(=O)O2 | 10 |

test system: HCC 2998; assay: Growth inhibition of human HCC 2998 cells measured after 48 hrs by sulforhodamine B assay; assay type: functional; conditions: not given; method in brief: as §1

| Structure (SMILES) | GI50 [nM] |
| --- | --- |
| CC(C)[C@H]1NC(=O)C[C@H]2/C=C/CCSSC[C@@H](NC1=O)C(=O)N[C@H](C)C(=O)NCC(=O)O2 | 14 |

test system: not listed separately; assay: Growth inhibition of human HBC5 cells measured after 48 hrs by sulforhodamine B assay; assay type: functional; conditions: not given; method in brief: as §1

| Structure (SMILES) | GI50 [nM] |
| --- | --- |
| CC(C)[C@H]1NC(=O)C[C@H]2/C=C/CCSSC[C@@H](NC1=O)C(=O)N[C@H](C)C(=O)NCC(=O)O2 | 160 |

test system: MKN-74; assay: Growth inhibition of human MKN-74 cells measured after 48 hrs by sulforhodamine B assay; assay type: functional; conditions: not given; method in brief: as §1

| Structure (SMILES) | GI50 [nM] |
| --- | --- |
| CC(C)[C@H]1NC(=O)C[C@H]2/C=C/CCSSC[C@@H](NC1=O)C(=O)N[C@H](C)C(=O)NCC(=O)O2 | 35 |

test system: not listed separately; assay: Growth inhibition of human HBC4 cells measured after 48 hrs by sulforhodamine B assay; assay type: functional; conditions: not given; method in brief: as §1

| Structure (SMILES) | GI50 [nM] |
| --- | --- |
| CC(C)[C@H]1NC(=O)C[C@H]2/C=C/CCSSC[C@@H](NC1=O)C(=O)N[C@H](C)C(=O)NCC(=O)O2 | 30 |

test system: PC-3; assay: Growth inhibition of human PC-3 cells measured after 48 hrs by sulforhodamine B assay; assay type: functional; conditions: not given; method in brief: as §1

| Structure (SMILES) | GI50 [nM] |
| --- | --- |
| CC(C)[C@H]1NC(=O)C[C@H]2/C=C/CCSSC[C@@H](NC1=O)C(=O)N[C@H](C)C(=O)NCC(=O)O2 | 70 |

test system: OVCAR-5; assay: Growth inhibition of human OVCAR-5 cells measured after 48 hrs by sulforhodamine B assay; assay type: functional; conditions: not given; method in brief: as §1

| Structure (SMILES) | GI50 [nM] |
| --- | --- |
| CC(C)[C@H]1NC(=O)C[C@H]2/C=C/CCSSC[C@@H](NC1=O)C(=O)N[C@H](C)C(=O)NCC(=O)O2 | 14 |

test system: HT-29; assay: Growth inhibition of human HT-29 cells measured after 48 hrs by sulforhodamine B assay; assay type: functional; conditions: not given; method in brief: as §1

| Structure (SMILES) | GI50 [nM] |
| --- | --- |
| CC(C)[C@H]1NC(=O)C[C@H]2/C=C/CCSSC[C@@H](NC1=O)C(=O)N[C@H](C)C(=O)NCC(=O)O2 | 13 |

test system: NCI-H226; assay: Growth inhibition of human NCI-H226 cells measured after 48 hrs by sulforhodamine B assay; assay type: functional; conditions: not given; method in brief: as §1

| Structure (SMILES) | GI50 [nM] |
| --- | --- |
| CC(C)[C@H]1NC(=O)C[C@H]2/C=C/CCSSC[C@@H](NC1=O)C(=O)N[C@H](C)C(=O)NCC(=O)O2 | 110 |

test system: OVCAR-3; assay: Growth inhibition of human OVCAR-3 cells measured after 48 hrs by sulforhodamine B assay; assay type: functional; conditions: not given; method in brief: as §1

| Structure (SMILES) | GI50 [nM] |
| --- | --- |
| CC(C)[C@H]1NC(=O)C[C@H]2/C=C/CCSSC[C@@H](NC1=O)C(=O)N[C@H](C)C(=O)NCC(=O)O2 | 22 |

test system: not listed separately; assay: Growth inhibition of human BSY1 cells measured after 48 hrs by sulforhodamine B assay; assay type: functional; conditions: BSY-1; method in brief: as §1

| Structure (SMILES) | GI50 [nM] |
| --- | --- |
| CC(C)[C@H]1NC(=O)C[C@H]2/C=C/CCSSC[C@@H](NC1=O)C(=O)N[C@H](C)C(=O)NCC(=O)O2 | 36 |

test system: HCT-116; assay: Growth inhibition of human HCT-116 cells measured after 48 hrs by sulforhodamine B assay; assay type: functional; conditions: not given; method in brief: as §1

| Structure (SMILES) | GI50 [nM] |
| --- | --- |
| CC(C)[C@H]1NC(=O)C[C@H]2/C=C/CCSSC[C@@H](NC1=O)C(=O)N[C@H](C)C(=O)NCC(=O)O2 | 10 |

test system: OVCAR-4; assay: Growth inhibition of human OVCAR-4 cells measured after 48 hrs by sulforhodamine B assay; assay type: functional; conditions: not given; method in brief: as §1

| Structure (SMILES) | GI50 [nM] |
| --- | --- |
| CC(C)[C@H]1NC(=O)C[C@H]2/C=C/CCSSC[C@@H](NC1=O)C(=O)N[C@H](C)C(=O)NCC(=O)O2 | 100 |

test system: RXF 631; assay: Growth inhibition of human RXF 631 cells measured after 48 hrs by sulforhodamine B assay; assay type: functional; conditions: not given; method in brief: as §1

| Structure (SMILES) | GI50 [nM] |
| --- | --- |
| CC(C)[C@H]1NC(=O)C[C@H]2/C=C/CCSSC[C@@H](NC1=O)C(=O)N[C@H](C)C(=O)NCC(=O)O2 | 110 |

test system: SF-295; assay: Growth inhibition of human SF-295 cells measured after 48 hrs by sulforhodamine B assay; assay type: functional; conditions: not given; method in brief: as §1

| Structure (SMILES) | GI50 [nM] |
| --- | --- |
| CC(C)[C@H]1NC(=O)C[C@H]2/C=C/CCSSC[C@@H](NC1=O)C(=O)N[C@H](C)C(=O)NCC(=O)O2 | 71 |

test system: MKN-45; assay: Growth inhibition of human MKN-45 cells measured after 48 hrs by sulforhodamine B assay; assay type: functional; conditions: not given; method in brief: as §1

| Structure (SMILES) | GI50 [nM] |
| --- | --- |
| CC(C)[C@H]1NC(=O)C[C@H]2/C=C/CCSSC[C@@H](NC1=O)C(=O)N[C@H](C)C(=O)NCC(=O)O2 | 500 |

test system: SNB-78; assay: Growth inhibition of human SNB-78 cells measured after 48 hrs by sulforhodamine B assay; assay type: functional; conditions: not given; method in brief: as §1

| Structure (SMILES) | GI50 [nM] |
| --- | --- |
| CC(C)[C@H]1NC(=O)C[C@H]2/C=C/CCSSC[C@@H](NC1=O)C(=O)N[C@H](C)C(=O)NCC(=O)O2 | 10 |

test system: A549; assay: Growth inhibition of human A549 cells measured after 48 hrs by sulforhodamine B assay; assay type: functional; conditions: not given; method in brief: as §1

| Structure (SMILES) | GI50 [nM] |
| --- | --- |
| CC(C)[C@H]1NC(=O)C[C@H]2/C=C/CCSSC[C@@H](NC1=O)C(=O)N[C@H](C)C(=O)NCC(=O)O2 | 15 |

test system: ACHN; assay: Growth inhibition of human ACHN cells measured after 48 hrs by sulforhodamine B assay; assay type: functional; conditions: not given; method in brief: as §1

| Structure (SMILES) | GI50 [nM] |
| --- | --- |
| CC(C)[C@H]1NC(=O)C[C@H]2/C=C/CCSSC[C@@H](NC1=O)C(=O)N[C@H](C)C(=O)NCC(=O)O2 | 270 |

test system: MDA-MB-231; assay: Growth inhibition of human MDA-MB-231 cells measured after 48 hrs by sulforhodamine B assay; assay type: functional; conditions: not given; method in brief: as §1

| Structure (SMILES) | GI50 [nM] |
| --- | --- |
| CC(C)[C@H]1NC(=O)C[C@H]2/C=C/CCSSC[C@@H](NC1=O)C(=O)N[C@H](C)C(=O)NCC(=O)O2 | 21 |

test system: MKN-28; assay: Growth inhibition of human MKN-28 cells measured after 48 hrs by sulforhodamine B assay; assay type: functional; conditions: not given; method in brief: as §1

| Structure (SMILES) | GI50 [nM] |
| --- | --- |
| CC(C)[C@H]1NC(=O)C[C@H]2/C=C/CCSSC[C@@H](NC1=O)C(=O)N[C@H](C)C(=O)NCC(=O)O2 | 440 |
